# A selection: hits, their analogues and other compounds. The true share with any hit is near 2.6%.
# NR1D1 modulator: modulates human Rev-erb alpha binding to DNA | activity, % at 10 µM | hit rate 0.79% among 370,000 | Rev-erbα–FITC-DNA binding, fluorescence polarization, 90 min;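 active = activity above about 14%, limit read from the data; passing the limit was not always enough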;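 also: 0% = DMSO wells with 35 nM protein and 100% = DMSO wells with 750 nM protein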
# PG9 binder: binds the HIV-1 gp120 antibody PG9; TR-FRET gp120-PG9 antibody binding; inhibition, % at 6.7 µM; hit rate 0.43% among 360,000; in the data active = inhibition above about 8.5%
# NR2E3 ag-1: NR2E3 (human) agonism; Q9Y5X4; GST-NR2E3/biotin-RetCOR TR-FRET, 1536-well; AID 2300; hit rate 0.12% among 320,000; inhibition of corepressor binding, % at 4.78 µM;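 active = percent inhibition above the cutoff of mean plus 3 SD of all tested compounds, set per screening campaign, cut at about 20% in these data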;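 also: 0% = DMSO wells and 100% = biotin wells as full block of FRET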
# Target sequence (Q9Y5X4 whole entry, looked up): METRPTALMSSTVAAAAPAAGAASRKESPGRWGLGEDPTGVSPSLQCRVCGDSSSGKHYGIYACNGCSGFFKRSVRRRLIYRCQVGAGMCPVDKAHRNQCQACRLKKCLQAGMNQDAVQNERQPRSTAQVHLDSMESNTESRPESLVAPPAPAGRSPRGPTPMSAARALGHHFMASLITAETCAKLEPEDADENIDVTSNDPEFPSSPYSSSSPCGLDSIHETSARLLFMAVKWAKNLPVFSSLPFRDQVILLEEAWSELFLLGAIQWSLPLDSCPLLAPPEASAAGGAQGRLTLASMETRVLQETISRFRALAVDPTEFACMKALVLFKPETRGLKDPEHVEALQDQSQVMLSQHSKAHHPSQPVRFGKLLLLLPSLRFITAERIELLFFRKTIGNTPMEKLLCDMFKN
#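 Test system: GST-NR2E3 and biotin-RetCOR proteins | Quantity: 1.35 nM GST-tagged NR2E3 final | Medium: Tris pH 7.5 | Also added: 7 nM biotin-RetCOR | Dosing: Compound at 4.8 µM, single dose | Timing: 5 h at 4 °C | Detection: Time-resolved FRET | Read-out basis: Percent inhibition | Benchmarks: Biotin wells as high control, 0.6% DMSO wells as low control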
# rCAG RNA binder: molecules binding r(CAG) RNA repeats | r(CAG) RNA repeat, TO-PRO-1 dye displacement fluorescence | inhibition, % at 3 µM | hit rate 1.3% among 370,000;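 active = inhibition above the plate cutoff, the mean of all test compounds on that plate plus 3 SD, cut at about 35% in these data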;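 also: 0% = DMSO alone and 100% = 100 µM mitoxantrone as full dye displacement; higher means more dye released from RNA so lower well fluorescence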
# NR2E3 ag-2: activates human NR2E3 receptor; Q9Y5X4; CHO-S Gal4-NCOR/VP16-NR2E3 two-hybrid, luciferase; hit rate 0.35% among 360,000; inhibition of corepressor binding, % at 3.98 µM;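 active = inhibition above the mean of all tested compounds plus 3 SD, cut at about 70% in these data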;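 also: 0% = DMSO with NR2E3 transfected cells and 100% = cells lacking NR2E3 construct; higher means lower luciferase signal from less NR2E3 corepressor binding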
# rCAG binder conf: r(CAG) RNA repeat binding, confirmation | shares compounds with rCAG RNA binder | TO-PRO-1 dye displacement fluorescence | inhibition, % at 3 µM | hit rate 70% among 4,300 | AID 652065;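 active = inhibition above a per-plate cutoff, the mean inhibition of sample wells plus 3 SD, cut at about 35% in these data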;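 also: loss of TO-PRO-1 fluorescence as compound displaces dye from 1x1 AA loop RNA; 0% = DMSO only wells and 100% = 100 µM mitoxantrone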
# DNA CAG counter: counter-screen for rCAG RNA binders: DNA CAG dye complex inhibitors; d(CAG) DNA oligo TO-PRO-1 dye displacement, fluorescence; shares compounds with rCAG RNA binder; inhibition, % at 3 µM; AID 652068; hit rate 94% among 4,300;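 active = inhibition above its plate's cutoff, the mean test-well inhibition plus 3 SD, cut at about 4.8% in these data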;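 also: 0% = DNA dye mix with DMSO and 100% = 100 µM mitoxantrone; hits displace the dye from DNA and so lower well fluorescence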
# DNA CAG DR: disrupts DNA CAG TO-PRO-1 complex in dose response. shares compounds with rCAG RNA binder. IC50, µM. hit rate 20% among 250. DNA CAG/GTC duplex TO-PRO-1 dye displacement fluorescence. AID 686960; in the data active = IC50 below about 10 µM
# Starred values were filed as active, the others as inactive; i = inactive; / = no result given.
SMILES,NR1D1 modulator,PG9 binder,NR2E3 ag-1,rCAG RNA binder,NR2E3 ag-2,rCAG binder conf,DNA CAG counter,others
CCc1nnc(NS(=O)(=O)c2ccc(NC(=O)c3cc(Cl)ccc3[N+](=O)[O-])cc2)s1,-2,-4,/,45*,-4,25,5.9*,
O=C(CN1C(=O)/C(=C\C=C\c2ccccc2)SC1=S)Nc1ccc(F)cc1,3,-1,2,13,-20,/,/,
CS(=O)(=O)c1ccc(C(=O)Nc2nc(-c3ccco3)c(-c3ccco3)s2)cc1,-27,-3,/,88*,2,34,16*,
CCCCN1C(=O)C(CC(=O)NCc2cccs2)CC(C(=O)N(C(C)C)C(C)C)=C1C (stereo not given),-8,0,/,-2,16,/,/,
CCOC(=O)C1=C(C)N=c2sc(=Cc3cc(Cl)c(OCC(=O)O)c(Cl)c3)c(=O)n2C1c1cccc(OC)c1 (stereo not given),5,-1,/,50*,5,85*,54*,
Cn1cc(C2(C)CCOc3ccccc32)c2ccccc21 (stereo not given),8,/,/,3,/,/,/,
CCOC(=O)CSc1nc2cc3c(cc2cc1CC)OCCO3,11,3,3,2,3,/,/,
COC(=O)c1sc(-c2ccc(C(C)(C)C)cc2)cc1NC(=O)COCC(=O)O,-5,1,1,64*,-41,73*,31*,DNA CAG DR=9.1*
CCOC(=O)c1ccc(N2NC(=O)/C(=C/c3ccc(OC(=O)c4ccco4)c(OC)c3)C2=O)cc1,-2,-2,1,84*,/,90*,66*,
O=c1ccn(C2CC(O)C(COC(c3ccccc3)(c3ccccc3)c3ccccc3)O2)c(=O)[nH]1 (stereo not given),-2,-2,/,2,/,/,/,
CC(=O)C1C(=O)c2c(cccc2[N+](=O)[O-])C1=Nc1ccc(S(N)(=O)=O)cc1 (stereo not given),2,-1,3,38*,-26,28,13*,
COc1cccc(C2C(C(=O)Nc3ccccc3)=C(C)N=c3s/c(=C/c4ccc(OCC(=O)O)cc4)c(=O)n32)c1 (stereo not given),2,0,4,72*,-1,82*,50*,
COc1ccc(-c2cc(-c3n[nH]c(=S)n3-c3cccc4ccccc34)[nH]n2)cc1,-6,-1,4,29,42,/,/,
COc1ccc(N2CCN(c3nc4ccccc4nc3NS(=O)(=O)c3ccccc3)CC2)cc1,1,0,1,57*,5,62*,24*,
Cc1noc(NS(=O)(=O)c2ccc(NC(=O)CSc3nc4ccccc4s3)cc2)c1C,-5,-1,4,70*,-28,61*,25*,
Cc1cccc(NC(=O)c2cccc(S(=O)(=O)Nc3ccccc3C(=O)O)c2)c1,7,0,-4,52*,25,32,7.5*,
CCOC(=O)c1cnc(-n2nc(C)cc2C)nc1NCCO,-4,0,1,-3,12,/,/,
Cc1c(Cc2ccccc2)c(=O)oc2cc(OCC(=O)NCc3ccccn3)ccc12,-3,0,1,-4,22,/,/,
COc1cc(S(=O)(=O)n2cnc(C)c2)ccc1Br,-2,-1,4,0,10,/,/,
O=C(Cn1nnc(-c2ccc(F)cc2)n1)NC(=O)NC1CCCCC1,-5,1,/,0,-13,/,/,
O=C1c2ccccc2NC(c2ccc(-c3cccc(F)c3)o2)N1O (stereo not given),-20,-1,-3,7,-125,/,/,
Cc1c(Cc2ccccc2)c(=O)oc2cc(OCc3ccc(C(=O)O)cc3)ccc12,-7,-1,5,4,-12,/,/,
Cc1ccc(NC(=S)N(Cc2cccc(Br)c2)CC2CCC(C(=O)O)CC2)cc1Cl (stereo not given),4,3,-1,44*,-18,60*,21*,DNA CAG DR=i
COc1cc(/C=C/C(C)=NNc2ccccc2)ccc1O,-5,-3,/,5,20,/,/,
Cc1nnc(SC(C(=O)Nc2ccc(Cl)c([N+](=O)[O-])c2)c2ccccc2)[nH]c1=O (stereo not given),4,-1,-1,61*,-10,40*,12*,
SMILES,NR1D1 modulator,PG9 binder,NR2E3 ag-1,rCAG RNA binder,NR2E3 ag-2,rCAG binder conf,DNA CAG counter,others
COc1cc(/C=C/C(=O)OCC(=O)N2CCCC2)ccc1OCC#N,-13,0,0,4,12,/,/,
Cc1ccc(CN2[C@@H](Cc3ccccc3)C(=O)CS2(=O)=O)cc1,-2,0,-2,41*,-25,21,9.1*,
Cc1cc(-c2n[nH]c(=S)n2N=Cc2ccc(OCc3ccccc3)cc2)n[nH]1,-1,/,/,35*,/,40*,9.8*,
NC(=O)C1CCN(C(=O)c2ccc(Cl)c(S(=O)(=O)N3CCCCCC3)c2)CC1,-2,3,/,4,-44,/,/,
O=S(=O)(NCc1ccccc1)c1cc(Br)ccc1Br,4,1,/,3,/,/,/,
O=C(CCC(=O)N1CCN(c2ccc(F)cc2)CC1)c1ccc(Cl)cc1,-3,-2,2,5,22,/,/,
COCCCNC(=O)c1csc([C@H]2C[C@H](O)[C@@H](CO)O2)n1,-8,1,/,2,15,/,/,
Cc1noc(NS(=O)(=O)c2ccc(NC(=O)c3cccc(S(=O)(=O)Nc4ccccc4F)c3)cc2)c1C,1,1,/,35*,-9,27,7.8*,
CCOc1cc(C(=O)Nc2ccc(S(=O)(=O)Nc3cc(C)on3)cc2)cc(OCC)c1OCC,2,-2,6,41*,-6,34,8.4*,
CC1CCN(c2ccc(C(=O)O)cc2NS(=O)(=O)c2cccc3cccnc23)CC1,-5,/,/,36*,/,30,7.2*,
Cc1ccc(S(=O)(=O)N2CCCC2C(=O)N2CCN(c3ccccc3)CC2)cc1 (stereo not given),6,/,/,-1,/,/,/,
Clc1ccc(-c2cccc3nccn23)c(Cl)c1,4,0,/,2,10,/,/,
CCC(=O)Nc1nnc(SCC(=O)N2c3ccccc3CC2C)s1 (stereo not given),2,0,-2,-1,-21,/,/,
O=C(O)c1cccc(NS(=O)(=O)c2ccc(Oc3ccc(S(=O)(=O)Nc4cccc(C(=O)O)c4)cc3)cc2)c1,-4,1,4,47*,14,23,3,
Cc1cccc(C)c1-n1nnnc1C1(C)CCC(=O)N1Cc1cccs1 (stereo not given),1,0,/,-2,-28,/,/,

# Screening results as filed in PubChem BioAssay.
